In brackets after ≈: the same amount, converted by molar mass. Values belong to the compound of their own block, whether it stands above or below them.
Key:
[1] = system: Mus musculus; assay: In vivo concentration required to inhibit the Colon 26 murine […] cell growth by 50%; assay type: functional
[2] = system: Mus musculus; assay: In vivo antitumor activity (3.13 mg/kg) is the measure of tumor growth inhibition of human tumor xenograft DLD-1 (colon) implanted sc in mice.; assay type: functional
Summary of the method: (§1)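 Tumor fragments (2–3 mm3) implanted sc into female BALB/cA Jcl-nu mice on day 0; single iv dose given once tumor volume reached about 100 mm3. Read-out is maximum tumor growth inhibition, as percentage versus untreated group.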

[3] = system: Mus musculus; assay: In vivo antitumor activity (3.13 mg/kg) is the measure of tumor growth inhibition of human tumor xenograft WiDr (colon) implanted sc in mice.; assay type: functional; summary of the method: as §1
[4] = system: Mus musculus; assay: In vivo antitumor activity (3.13 mg/kg) is the measure of tumor growth inhibition of human tumor xenograft HCT116 (colon) implanted sc in mice.; assay type: functional; summary of the method: as §1
[5] = system: Mus musculus; assay: In vivo antitumor activity (3.13 mg/kg) is the measure of tumor growth inhibition of human tumor xenograft NUGC-3 (stomach) implanted sc in mice.; assay type: functional; summary of the method: as §1
[6] = Ratio between max dose within 10% body weight loss and tumor growth inhibition; assay type: functional
Summary of the method: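 Ratio of maximum dose within 10% body weight loss to the dose giving 50% tumor growth inhibition, in sc Colon 26-bearing mice dosed iv.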

[7] = system: Mus musculus; assay: In vivo antitumor activity is the measure of tumor growth inhibition of Colon 26 murine […] cells.; assay type: functional
Summary of the method: (§2)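 Colon 26 cells (10^6/mouse) inoculated sc into male CDF1 mice on day 0; single iv dose on day 7. Tumor growth inhibition expressed as percentage versus untreated group.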

[8] = system: Mus musculus; assay: In vivo antitumor activity (0.800 mg/kg) is the measure of tumor growth inhibition of human tumor xenograft NUGC-3 (stomach) implanted sc in mice.; assay type: functional; summary of the method: as §1
[9] = system: Mus musculus; assay: In vivo antitumor activity (0.845 mg/kg) is the measure of tumor growth inhibition of human tumor xenograft HCT116 (colon) implanted sc in mice.; assay type: functional; summary of the method: as §1
[10] = system: Mus musculus; assay: In vivo antitumor activity (0.845 mg/kg) is the measure of tumor growth inhibition of human tumor xenograft DLD-1 (colon) implanted sc in mice.; assay type: functional; summary of the method: as §1
[11] = system: HeLa; assay: Concentration required to inhibit the growth of HeLaS3 human uterine cervix carcinoma cells by 50%; assay type: functional, cell-based
[12] = system: Mus musculus; assay: In vivo antitumor activity (0.25 mg/Kg) is the measure of tumor growth inhibition of colon 26 murine […] cells.; assay type: functional
Summary of the method: (§3)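 Colon 26 cells (10^6/mouse) inoculated sc into male CDF1 mice on day 0; drug given iv on day 7. Read-out is percentage tumor growth inhibition versus the untreated group.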

[13] = system: Mus musculus; assay: In vivo antitumor activity (0.125 mg/Kg) is the measure of tumor growth inhibition of colon 26 murine […] cells.; assay type: functional; summary of the method: as §3
[14] = system: Mus musculus; assay: In vivo antitumor activity (1 mg/Kg) is the measure of tumor growth inhibition of colon 26 murine […] cells.; assay type: functional; summary of the method: as §3
[15] = system: P338; assay: In vitro concentration required to inhibit the growth of […] murine leukemia cells by 50%; assay type: functional, cell-based; conditions: Mus musculus
[16] = system: Mus musculus; assay: In vivo antitumor activity (0.25 mg/Kg) is the measure of increase in life span of mice bearing P388 murine leukemia cells; 2/2 cured mice (>60-day survivors); assay type: functional, organism-based
[17] = system: Mus musculus; assay: In vivo antitumor activity (0.125 mg/Kg) is the measure of increase in life span of mice bearing P388 murine leukemia cells; assay type: functional
[18] = system: Mus musculus; assay: In vivo antitumor activity (0.125 mg/Kg) is the measure of tumor growth inhibition in mice bearing S180 murine sarcoma cells; assay type: functional, CCRF S-180
[19] = system: Mus musculus; assay: In vivo antitumor activity (0.0884 mg/Kg) is the measure of tumor growth inhibition of colon 26 murine […] cells.; assay type: functional; summary of the method: as §2
[20] = system: Mus musculus; assay: In vivo concentration required to inhibit the colon 26 murine […] cell growth by 50%; assay type: functional
[21] = system: Mus musculus; assay: In vivo antitumor activity (0.584 mg/kg) is the measure of tumor growth inhibition of human tumor xenograft NUGC-3 (stomach) implanted sc in mice.; assay type: functional
Summary of the method: (§4)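 Tumor fragments (2–3 mm3) implanted sc into female BALB/cA Jcl-nu mice on day 0. A single iv dose was given once tumor volume reached about 100 mm3. Read-out is percentage of maximum tumor growth inhibition versus the untreated group.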

[22] = system: Mus musculus; assay: In vivo antitumor activity (0.584 mg/kg) is the measure of tumor growth inhibition of human tumor xenograft DLD-1 (colon) implanted sc in mice.; assay type: functional; summary of the method: as §4
[23] = system: Mus musculus; assay: In vivo antitumor activity (0.584 mg/kg) is the measure of tumor growth inhibition of human tumor xenograft HCT116 (colon) implanted sc in mice.; assay type: functional; summary of the method: as §4
[24] = system: Mus musculus; assay: In vivo antitumor activity (0.584 mg/kg) is the measure of tumor growth inhibition of human tumor xenograft WiDr (colon) implanted sc in mice.; assay type: functional; summary of the method: as §4
[25] = system: Mus musculus; assay: In vivo antitumor activity (1 mg/kg) is the measure of tumor growth inhibition of human tumor xenograft WiDr (colon) implanted sc in mice.; assay type: functional; summary of the method: as §4
[26] = system: Mus musculus; assay: In vivo antitumor activity (1 mg/kg) is the measure of tumor growth inhibition of human tumor xenograft DLD-1 (colon) implanted sc in mice.; assay type: functional; summary of the method: as §4
[27] = system: Mus musculus; assay: In vivo antitumor activity (0.716 mg/kg) is the measure of tumor growth inhibition of human tumor xenograft NUGC-3 (stomach) implanted sc in mice.; assay type: functional; summary of the method: as §4
[28] = system: Mus musculus; assay: In vivo antitumor activity (1 mg/kg) is the measure of tumor growth inhibition of human tumor xenograft HCT116 (colon) implanted sc in mice.; assay type: functional; summary of the method: as §4
[29] = system: Mus musculus; assay: In vivo antitumor activity (9.81 mg/kg) is the measure of tumor growth inhibition of human tumor xenograft HCT116 (colon) implanted sc in mice.; assay type: functional, organism-based; summary of the method: as §4
[30] = system: Mus musculus; assay: In vivo antitumor activity (9.81 mg/kg) is the measure of tumor growth inhibition of human tumor xenograft DLD-1 (colon) implanted sc in mice.; assay type: functional, organism-based; summary of the method: as §4
[31] = system: Mus musculus; assay: In vivo antitumor activity (9.81 mg/kg) is the measure of tumor growth inhibition of human tumor xenograft NUGC-3 (stomach) implanted sc in mice.; assay type: functional, organism-based; summary of the method: as §4
[32] = system: Mus musculus; assay: In vivo antitumor activity (9.81 mg/kg) is the measure of tumor growth inhibition of human tumor xenograft WiDr (colon) implanted sc in mice.; assay type: functional, organism-based; summary of the method: as §4

Compound: COC(=O)c1c(C(F)(F)F)[nH]c2c(OC(=O)N3CCN(C)CC3)cc3c(c12)[C@H](CCl)CN3C(=O)c1cc2cc(NC(=O)c3cc4cccc(OC)c4o3)ccc2[nH]1
- TGI50 [1]: 0.265 mg/kg
- TGI [2]: 83%
- TGI [3]: 86%
- TGI [4]: 90%
- TGI [5]: 100%
- Ratio [6]: 7.6
- TGI [7]: 95%

Compound: COC(=O)c1c(C(F)(F)F)[nH]c2c(OC(=O)N3CCN(C)CC3)cc3c(c12)[C@H](CCl)CN3C(=O)c1cc2cc(NC(=O)c3cc4ccccc4cn3)ccc2[nH]1
- TGI50 [1]: 0.082 mg/kg
- TGI [8]: 97%
- TGI [9]: 77%
- Ratio [6]: 6.1
- TGI [7]: 93%
- TGI [10]: 76%

Compound: COC(=O)c1c(C(F)(F)F)[nH]c2c(OC(=O)N3CCN(C)CC3)cc3c(c12)[C@H](CCl)CN3C(=O)c1cc2cc(NC(=O)c3cc4c(OC)c(OC)c(OC)cc4cn3)ccc2[nH]1
- TGI50 [1]: 0.13 mg/kg
- Ratio [6]: 3.9
- TGI [7]: 89%

Compound: COC(=O)c1c(C(F)(F)F)[nH]c2c(OC(=O)N3CCN(C)CC3)cc3c(c12)[C@H](CCl)CN3C(=O)c1cc2cc(NC(=O)c3cc4ccc(OC)cc4o3)ccc2[nH]1
- TGI50 [1]: 0.108 mg/kg
- Ratio [6]: 4.6
- TGI [7]: 89%

Compound: COC(=O)c1c(C(F)(F)F)[nH]c2c(OC(=O)N3CCN(C)CC3)cc3c(c12)[C@H](CCl)CN3C(=O)c1cc2cc(NC(=O)c3cc4cc(OC)c(OC)c(OC)c4o3)ccc2[nH]1
- TGI50 [1]: 0.0533 mg/kg
- Ratio [6]: 4.5
- TGI [7]: 90%

- IC50 [11]: 0.11 ng/mL (≈ 0.159 nM)
Compound: COC(=O)c1c(C(F)(F)F)[nH]c2c(O)cc3c(c12)[C@H](CCl)CN3C(=O)c1cc2cc(NC(=O)c3cc4ccc(OC)cc4cn3)ccc2[nH]1
- TGI [12]: 82%

Compound: COC(=O)c1c(C(F)(F)F)[nH]c2c(OC(=O)N3CCN(C)CC3)cc3c(c12)[C@H](CCl)CN3C(=O)c1cc2cc(NC(=O)c3cc4cc(OC)ccc4o3)ccc2[nH]1.Cl
- TGI50 [1]: 0.148 mg/kg
- Ratio [6]: 6.8
- TGI [7]: 86%

Compound: COC(=O)c1c(C(F)(F)F)[nH]c2c(O)cc3c(c12)[C@H](CCl)CN3C(=O)c1cc2cc(NC(=O)c3cc4ccccc4cn3)ccc2[nH]1 (racemic)
- IC50 [11]: 0.24 ng/mL (≈ 0.363 nM)
- TGI [12]: 82%

Compound: COC(=O)c1c(C(F)(F)F)[nH]c2c(O)cc3c(c12)[C@H](CCl)CN3C(=O)c1cc2cc(NC(=O)c3cc4cc(OC)c(OC)c(OC)c4o3)ccc2[nH]1 (racemic)
- TGI [13]: 74%
- IC50 [11]: 0.17 ng/mL (≈ 0.229 nM)

Compound: COC(=O)c1c(C(F)(F)F)[nH]c2c(O)cc3c(c12)[C@H](CCl)CN3C(=O)c1cc2cc(-c3cc4ccccc4o3)ccc2[nH]1 (racemic)
- IC50 [11]: 3.6 ng/mL (≈ 5.92 nM)
- TGI [14]: 84%

Compound: COC(=O)c1c(C(F)(F)F)[nH]c2c(O)cc3c(c12)[C@H](CCl)CN3C(=O)c1cc2cc(NC(=O)c3cc4cc(OC)c(OC)c(OC)c4[nH]3)ccc2[nH]1 (racemic)
- IC50 [11]: 0.2 ng/mL (≈ 0.27 nM)
- TGI [12]: 83%

Compound: COC(=O)c1c(C(F)(F)F)[nH]c2c1[C@@]13C[C@@H]1CN(C(=O)c1cc4cc(NC(=O)c5cc6ccccc6[nH]5)ccc4[nH]1)C3=CC2=O (racemic)
- IC50 [15]: 0.86 ng/mL (≈ 1.4 nM)
- ILS [16]: 2/2 cured mice (>60-day survivors)

Compound: COC(=O)c1c(C(F)(F)F)[nH]c2c(O)cc3c(c12)[C@H](CCl)CN3C(=O)c1cc2cc(NC(=O)c3cc4cccc(OC)c4cn3)ccc2[nH]1 (racemic)
- IC50 [11]: 0.51 ng/mL (≈ 0.737 nM)
- TGI [12]: 90%

Compound: COC(=O)c1c(C(F)(F)F)[nH]c2c(O)cc3c(c12)[C@H](CCl)CN3C(=O)c1cc2cc(NC(=O)c3cc4cc(OC)ccc4cn3)ccc2[nH]1 (racemic)
- IC50 [11]: 0.18 ng/mL (≈ 0.26 nM)
- TGI [12]: 90%

Compound: COC(=O)c1c(C(F)(F)F)[nH]c2c(O)cc3c(c12)[C@H](CCl)CN3C(=O)c1cc2cc(NC(=O)c3cc4c(OC)cccc4cn3)ccc2[nH]1 (racemic)
- TGI [13]: 67%
- IC50 [11]: 0.2 ng/mL (≈ 0.289 nM)

Compound: Cc1c[nH]c2c1[C@@]13C[C@@H]1CN(C(=O)c1cc4cc(NC(=O)c5cc6ccccc6[nH]5)ccc4[nH]1)C3=CC2=O (racemic)
- ILS [17]: 210%
- IC50 [15]: 0.028 ng/mL (≈ 0.0558 nM)
- TGI [18]: 86%

Compound: COC(=O)c1c(C(F)(F)F)[nH]c2c1[C@@]13C[C@@H]1CN(C(=O)c1cc4cc(NC(=O)c5cc6ccccc6o5)ccc4[nH]1)C3=CC2=O (racemic)
- ILS [16]: 2/2 cured mice (>60-day survivors)

Compound: Cc1c[nH]c2c1[C@@]13C[C@@H]1CN(C(=O)c1cc4cc(NC(=O)c5cc6ccccc6o5)ccc4[nH]1)C3=CC2=O [ADOZELESIN]
- IC50 [11]: 0.0364 ng/mL (≈ 0.0724 nM)
- TGI [19]: 79%
- TGI50 [20]: 0.0444 mg/kg
- Ratio [6]: 2

Compound: CCN(CC)c1ccc2cc(C(=O)Nc3ccc4[nH]c(C(=O)N5C[C@@H](CCl)c6c5cc(OC(=O)Nc5ccccc5)c5[nH]cc(C)c65)cc4c3)oc2c1 [CARZELESIN]
- TGI [21]: 98%
- TGI [22]: 79%
- TGI [23]: 82%
- TGI [24]: 56%

Compound: COC(=O)c1c(C)[nH]c2c(OC(=O)N3CCN(C)CC3)cc3c(c12)[C@H](CBr)CN3C(=O)c1cc2cc(OC)c(OC)c(OC)c2[nH]1 [PIBROZELESIN]
- TGI [25]: 59%
- TGI [26]: 65%
- TGI [27]: 91%
- Ratio [6]: 3.4
- TGI [28]: 73%

Compound: CISPLATIN
- TGI [29]: 34%
- TGI [30]: 25%
- TGI [31]: 87%
- TGI [32]: 44%

— ChEMBL document CHEMBL1132709, “Novel cyclopropapyrroloindole derivative (AT-3510) bearing methoxycarbonyl and trifluoromethyl groups” (J Med Chem, 1999)
